Measurements published in the EternaBench riboswitch data.

Tested on: MS2 coat protein
Assay: apparent Kd, MS2 coat protein; higher = weaker binding; RNA-MaP array; FMN 200 µM where present
In short: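 Binding was read on Illumina sequencing-chip clusters where stalled E. coli RNA polymerase had transcribed each design. A titration of SNAP-549-labelled MS2 coat protein began at 0.7 or 1.5 nM and doubled to 3 µM, once without ligand and once with constant ligand, in 100 mM Tris-HCl pH 7.5, 80 mM KCl, 4 mM MgCl2, BSA, DTT, yeast tRNA and Tween-20. The apparent Kd is the median of filtered per-cluster binding-curve fits, based on green signal normalised to red-channel RNA signal and control-cluster median Fmax.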

[1] = designed as: OFF switch for flavin mononucleotide, no ligand
[2] = ligand present: flavin mononucleotide, designed as: OFF switch for flavin mononucleotide
[3] = designed as: ON switch for flavin mononucleotide, no ligand
[4] = ligand present: flavin mononucleotide, designed as: ON switch for flavin mononucleotide

Row | Sequence | apparent Kd [1] [nM] | apparent Kd [2] [nM] | apparent Kd [3] [nM] | apparent Kd [4] [nM]
1 | AUGUCUCUAGGAUAUUAGCGGAUCUACAUGAGGAUCACCCAUGUCGUGUCGCAGAUGUGCUGAGAAGGAGAGCACA | 15.2 | 19 |  | 
2 | ACAAAUGGAGGAUAUACAUGAGGAUCACCCAUGUAUAUCCUACAUAUGUGAUAAAAAUGUAGAAGGCCAUUUGA | 11.6 | 10.8 |  | 
3 | GGUGGACAUGAGGAUCACCCAUGUGAGGAUAUCGGCUAUCUACUCGCUGACGGCUGCUCGAGAAGGCACAUUGU | 70.7 | 107 |  | 
4 | UCGUUUUUUGAGGAUAUGCGACGUUUUUUCGUCGUAGAAGGCGAUACAUGAGGAUCACCCAUGUUUAUGGGCAU | 190 | 318 |  | 
5 | GUCGGAAACGACAAUGAUAGGACUGAGGAUAUACAUAAAUAAUCCUCUACAUGAGGAUCACCCAUGUAGAAGGCAGUCCUAUCU | 19 | 24.6 |  | 
6 | ACAUGAGGAUCACCCAUGUGUGCAUAGGAUAUUGAGGAUUAGGGAUGUUUUUUUGGAUUUGCCCACAAGAAGGAUGAAAGUGUU |  |  | 10.6 | 10.5
7 | GGAUCGAAUGUCAGGAUAUGCUGGUCCUUGGAUCAGCAGAAGGGACAUGAGGAUCACCCAUGUGACGACGGUCC | 64.7 | 503 |  | 
8 | UCAUGCAUAGCGAUAUGAUCGAGAGAUCAUGUCGCUAAAUUUAGAAGGACAUGAGGAUCACCCAUGUAGGAUAUGGGAGCAUGC |  |  | 419 | 59.3
9 | GUGUACGGAGGAUAUAUAUGGGCAGGCUGACCUGCAGCUUCACAUGAGGAUCACCCAUGUAGAAGGCUGUACAC | 41.9 | 224 |  | 
10 | UAAAUACAUGAGGAUCACCCAUGUGAGGAUAUCCGAUGAUUCGGAGAAAUGACCCGUUGGAGAAGGCAUAGGGC | 30.8 | 22.7 |  | 
11 | CAUAACUUUGAUCUCUCCUACAUGAGGAUCACCCAUGUUGAGAGAAGGAGGCGGCAGAGUGCUGCCUAGGAUAUCUGAAGGGUC | 6.19 | 7.28 |  | 
12 | UACAGCUUGACAGGAUAUACAUGUCAGCGAAAGCUGACUAUCUUAAUAACAUGAGGAUCACCCAUGUAGAAGGGUCGAGCUGUA | 16.8 | 26.6 |  | 
13 | GUAGCAUACCGAGGAUAUUCUAACCGGAAACGGACAUGAGGAUCACCCAUGUGGCGAAAGCCUAGGGAGAAGGCGGAAUGCUAC |  |  | 10.5 | 11.6
14 | CCAUAAAAGAUCCAAUUUUACAACAUGAGGAUCACCCAUGUGCAGGAUAUCGUGAAAGUAAAAUACGAGAAGGGCAAGAACUGC | 265 | 246 |  | 
15 | GAGAAGUCAGGAUAUCCAUGGCGGCACUUGCGUGGUGGCGUGGAGAAGGGACAUGAGGAUCACCCAUGUAAAGG | 165 | 157 |  | 
16 | AAUAGGUUUCCCGGUGGUUAAUACAUGAGGAUCACCCAUGUCAAGGAUAUAGCCGUAUAACCAGGUUAGAAGGUGACUAAAUGA | 67.5 | 120 |  | 
17 | AAACAUGUCCGAGGAUAUCUGGAAACAUUUUCAAGAGAAGGCGGACAUGAGGAUCACCCAUGUCUCUCCUCAUCAACUACAUAU | 8.09 | 59.4 |  | 
18 | AUACUGAGCGUAAAUUACCUGAACAUGAGGAUCACCCAUGUGGAGGAUAUUGACCUAGCAAAGCUCGAGAAGGCCACUGGGAUG | 32.3 | 18.7 |  | 
19 | GUUUUACAUGAGGAUCACCCAUGUGAGGAUAUAUUGUUAAUAGUGAUAAUUAUUGGUGGUAGAAGGCGCGUGAU | 46.8 | 39.7 |  | 
20 | AAAAGUAGAGGAUAUACAUGAGGAUCACCCAUGUAGAAAGGAAGUAUAUAUAUGGCGUGUAGAAGGCUGCAUGA | 34.5 | 32.2 |  | 
21 | GGACCUCCUGAGGAUAUUGUAUCACCUGAUUGAUAAGAAGGCAGAACAUGAGGAUCACCCAUGUGGGUACUCGG | 168 | 145 |  | 
22 | CGAGGUGGAGUGAGGAUAUCGUGUUCGAAAGAACGUGAGAAGGCACAUGAGGAUCACCCAUGUGAUUCAGCUCG | 24.6 | 69.4 |  | 
23 | GACUGAUUGUAGAAGGUACUUGACUAUAUAUUUUAUUCAUAUAGACAUGAGGAUCACCCAUGUAGUAAGGAUAUACUUUUAACA |  |  | 9.31 | 6
24 | CGCAAGGAUACAUGAGGAUCACCCAUGUCAGAAAGGGUAAUCAGAAGGUACAAUUAGAGAUAGAGUAAGGAUAUGAAAUUUGCG |  |  | 966 | 313
25 | AGAAGUUUGUAGAAGGACGACUAAUUUGUAUUCGUAGGAUAUACUAUUUACAUGAGGAUCACCCAUGUUUUUAUGGAACAAUGU | 11.9 | 17.2 |  | 
26 | GUGUACAGAGGAUAUACAUGGGCAUGAAAACAUGCAUCUUCACAUGAGGAUCACCCAUGUAGAAGGCUGUACAC | 24.6 | 16.9 |  | 
27 | GGGUAGAUCCGAGGAUAUACAAUCCGGAAACGGUACAUGAGGAUCACCCAUGUAGAAGGCGGAUCUACAGGUACUAAAGUACCC | 6.32 | 8.65 |  | 
28 | CUGUGACGGUGCGCAUGUGGACGGAGAAGGCAGACAUGAGGAUCACCCAUGUGAGCCUGCUAUUCUGAGGAUAUCCGUUCGCAC | 31.8 | 192 |  | 

Row | Sequence | apparent Kd [1] [nM] | apparent Kd [2] [nM] | apparent Kd [3] [nM] | apparent Kd [4] [nM]
29 | GGUCCUCUGGUGAGGAUAUCUACCCAGGCAGCUGGAGAGAAGGCACAUGAGGAUCACCCAUGUAGCAGAAAACC | 9.98 | 17 |  | 
30 | UGAUACUAAGAGAAGGUUCAAACUACAUAUUACAUACAUGAGGAUCACCCAUGUUGGUGAAUAAGAAAGGAUAUUUUACUAUAU | 25.7 | 21.6 |  | 
31 | GCAGGUCGGAAGGAUAUGAAUCUGCUCGCAGUUUCAGAAGGUCUGACAUGAGGAUCACCCAUGUUGGGCGCAUC | 56.5 | 236 |  | 
32 | CACUGCAUGUAAGGAUAUCGACUGGAUAACAGUCGAGAAGGUACAUGAGGAUCACCCAUGUAAAUAAUAAUAAAUAAAGCAGUG | 15.1 | 25.1 |  | 
33 | UUGGACGUCGUAGGAUAUGUAGGAUACUCCUACAUGAGGAUCACCCAUGUUGACAUGGAAGAAGGACAGAAGGACGAUGUCCAU |  |  | 753 | 50.5
34 | CGCUAAUUAAUUAUAUUAAUUAUACAGGAUAUGUAACAUGAGGAUCACCCAUGUAUUCAAUGUAAACAGAAGGGUAUAUUAGCG | 10.7 | 16.2 |  | 
35 | AAGGUACAUGAGGAUCACCCAUGUGGGUCGGUCGCAGGAUAUCGCCGUUGGCCCUGGCGGCGAGAAGGGUGCCGAA |  |  | 375 | 61.1
36 | AAACCACAUGAGGAUCACCCAUGUGAGGAUAUGAUACUAUGUACUUCGGUACAUAGUAUCAGAAGGCAUAUGAA | 24.6 | 25.1 |  | 
37 | GGUUCUAGAGGAUAUACAAACUGAUCCUCAGAGCGCCGGCCACAUGAGGAUCACCCAUGUAGAAGGUUGGAAUC | 20.3 | 11.6 |  | 
38 | GGGUACAUCGGAGGAUAUCAUGUAAAUACAUGAGGAUCACCCAUGUCGAUGGAGACAUCGGACAUUGAGAAGGCCGAUGUACCG |  |  | 29.2 | 5.79
39 | ACAUGAGGAUCACCCAUGUAAUGAUGGGUACUAUAUUAUUCGUAGGAUAUCGUUGUUAGUUUGUGCGAGAAGGACGAUUGCUUU | 871 | 1060 |  | 
40 | UCCUUGUCCUGAGGAUAUCCGUGGUGACCGAAAGGAGAAGGCAGGACAUGAGGAUCACCCAUGUACCCAGAAAACGUGCAGAGU | 66.5 | 458 |  | 
41 | AAUGGCGUCCAAGGAUAUCCUGACCGUUAACAUGAGGAUCACCCAUGUUGCCUAAAGGCGGCAUAGGAGAAGGUGGUACUCUGU |  |  | 73.3 | 124
42 | UUUUACAUAGGAUAUAGUUUCUUUUACAUGAGGAUCACCCAUGUCUCUCCUCUCUCUCUUCUAGAAGGAUGUUUCU | 80.1 | 72 |  | 
43 | GCAUUGAUAGCAGGAUAUAUGUUUCCUACAUGAGGAUCACCCAUGUAGGUGAUCAGCCGAGAAAAGUAGAAGGGCUAUCAAUGC |  |  | 15.6 | 14.1
44 | GCCAUCGCAUGAGGAUAUGGUCAGCUUUGCUGACCAGAAGGCAUGUCAAUAGACAUGAGGAUCACCCAUGUAGUUAAGAUGGCA |  |  | 797 | 54
45 | GGUCCACAUGAGGAUCACCCAUGUUAGGAUAUCUCGCCCGAGCCCAUAUGGGCCAGGCAGAGAAGGAAUGUGAA | 23.7 | 23.5 |  | 
46 | GUAUAUAUGAGGUAGGAUAUCCAAAAUAAAACAUGAGGAUCACCCAUGUAAAUAAAUAAUAAAUGGGAGAAGGACCACAUAUAUAC |  |  | 30.8 | 13.8
47 | GUCAGCUCGUGAGGAUAUACAACACUGCUUCGGCAGUGUGUUAAGAUCACAUGAGGAUCACCCAUGUAGAAGGCACGAGCUGAU | 7.69 | 88.9 |  | 
48 | UGCACCAACGAGAAGGCACAGAUCCAGCUCUUGACAUGAGGAUCACCCAUGUGAGGAUAUCGUAGGUGCGAUUUGGGACAAUCU | 11 | 91.8 |  | 
49 | CUCCUGUAAGGAUAUCUGACAAGUGACGAAAGUCACAGUUCAGAGAAGGUACAUGAGGAUCACCCAUGUAGAAC | 32.2 | 139 |  | 
50 | UUCAGGGAUCAAGGAUAUCUAUACUCAUGCGGACAUGAGGAUCACCCAUGUUGAUUACCCAUGAGGGAGAAGGUGAACAUGAGG |  |  | 31.3 | 18.7
51 | UGAUACUGAGAGAAGGUUCAAACUACAUAUUGCAUACAUGAGGAUCACCCAUGUUGGUGAAUAAGAAAGGAUAUUUUACUAUAU | 47 | 32.8 |  | 
52 | UGAUAGGACAGAGGAUAUACGUCCUAGAGAUACUAGGAAAGUUUCCUCACAUGAGGAUCACCCAUGUAGAAGGCUGUCCUAUCU | 19 | 472 |  | 
53 | AGUGUCAUCGAGAAGGCCCUGACAUGAGGAUCACCCAUGUUGUUACAUGGGAGGAUAUCGAUGAUACAGCUACGUUUCGUAGCA |  |  | 12.8 | 5.05
54 | GCUAGUAUUGCAGGAUAUUGUGAAUAAUUAUUUCAAGAAGGGCAUUACAUGAGGAUCACCCAUGUCAUCCUUUUGAAUACUAGC | 5.67 | 7.63 |  | 
55 | CAGCUCGUGUGAGGAUAUGCCGCCGUUUCGGCUGCAGAAGGUGCUACGUUACAUGAGGAUCACCCAUGUCUCUGUUGUUUCGUU |  |  | 23.5 | 20.6
